OX1R antag-1: blocks the human orexin 1 receptor. O43613. OX1R-expressing cells, FRET antagonist read-out. inhibition, % at 6.6 µM. hit rate 1.8% among 330,000; in the data active means inhibition mostly above about 38%, no sharp cut-off; inactive means mostly below about 40%;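 further: 0% = agonist challenge alone and 100% = reference antagonist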
Target sequence (O43613 whole entry, looked up): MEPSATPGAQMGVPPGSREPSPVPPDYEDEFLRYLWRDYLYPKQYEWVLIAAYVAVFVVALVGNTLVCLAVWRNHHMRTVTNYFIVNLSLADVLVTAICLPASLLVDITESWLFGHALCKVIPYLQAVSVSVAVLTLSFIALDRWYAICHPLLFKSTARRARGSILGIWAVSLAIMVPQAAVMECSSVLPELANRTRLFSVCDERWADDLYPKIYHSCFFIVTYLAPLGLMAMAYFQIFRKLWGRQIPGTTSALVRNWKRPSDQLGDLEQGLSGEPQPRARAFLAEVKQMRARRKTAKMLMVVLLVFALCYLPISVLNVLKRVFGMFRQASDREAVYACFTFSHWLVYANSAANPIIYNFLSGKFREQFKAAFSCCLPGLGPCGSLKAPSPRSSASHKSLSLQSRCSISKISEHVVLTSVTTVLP
CHO-K1 Ca antag: nonselective inhibitor or artifact in parental CHO-K1 cells; AID 602250; inhibition, % at 3 µM; hit rate 0.6% among 360,000; ATP-induced calcium, Fluo-8 fluorescence;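 active means inhibition above a per-plate cutoff, the plate's mean sample inhibition plus 3 SD, cut at about 24% in these data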;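 further: 0% = DMSO plus EC80 ATP and 100% = DMSO alone without ATP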
CHO-K1 Ca ag: counter-screen for M1 agonists: effect in parental CHO-K1 cells; Fluo-8 calcium fluorescence; scaled to maximal ATP response, vehicle zero; activation, % at 3 µM; hit rate 0.48% among 360,000; AID 602248; in the data active means activation above about 15%;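 further: untransfected CHO-K1 host cells lacking M1 receptor as counterscreen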
CHO parental Ca: counter-screen for OX1R antagonists: effect in parental CHO cells | hit rate 0.63% among 330,000 | inhibition, % at 5.6 µM | parental CHO-K1, ATP-induced calcium, Fluo-8 fluorescence | AID 463079;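 active means inhibition above that plate's mean sample inhibition plus 3 SD, cut at about 26% in these data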;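 further: 0% = ATP-challenged DMSO wells and 100% = DMSO wells without ATP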
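material = parental CHO cells | also added = ATP as calcium-mobilizing challenge | dosing = single point at 5.6 µM | detection = intracellular calcium via Fluo-8 no-wash fluorescent dye | read-out = % inhibition | benchmarks = low control ATP plus DMSO, high control DMSO only | repeats = one well per compound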
OX1R antag-2: blocks the human orexin 1 receptor | inhibition, % at 5 µM | hit rate 0.43% among 330,000 | O43613 | CHO/OX1R cells, Fluo-8 calcium fluorescence, orexin A;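 active means inhibition above its plate's threshold, mean inhibition of all tested compounds on the plate plus 3 SD, cut at about 37% in these data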;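 further: 0% = orexin A challenge wells and 100% = SB-334867-A antagonist wells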
M1 PAM parental: counter-screen for M1 PAMs: effect in parental CHO-K1 cells | hit rate 0.02% among 360,000 | ATP EC20, Fluo-8 calcium fluorescence; 0% at ATP EC20, 100% at ATP max | AID 602247 | activation, % at 3 µM;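 active means activation above the run cutoff, the mean activation of all test compounds plus 3 SD, cut at about 40% in these data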;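 further: peak over basal fluorescence ratio in a 140 s read after ATP addition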
OX1R Ca confirm: OX1R (human) antagonism, confirmed | shares compounds with OX1R antag-2 | CHO/OX1R cells, orexin A calcium Fluo-8 fluorescence | inhibition, % at 5 µM | hit rate 38% among 1,100 | AID 492963; in the data active means inhibition above about 29%;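 further: 0% = agonist challenge alone and 100% = reference antagonist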
CHO Ca triplic: counter-screen for OX1R antagonists: effect in parental CHO cells; inhibition, % at 5.6 µM; shares compounds with OX1R antag-2; parental CHO-K1, ATP-induced calcium, Fluo-8 fluorescence; AID 492965; hit rate 9.3% among 1,100;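 active means inhibition above a per-plate limit, the mean inhibition of that plate's test compounds plus 3 SD, cut at about 25% in these data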;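 further: 0% = ATP challenge with DMSO and 100% = DMSO without ATP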
An asterisk follows results filed as active; nt = no result shown. Sampled rows, rich in hits. Any-hit rate of the full collection: about 2.9%.

SMILES	OX1R antag-1	CHO-K1 Ca antag	CHO-K1 Ca ag	CHO parental Ca	OX1R antag-2	M1 PAM parental	OX1R Ca confirm	CHO Ca triplic
Cc1cc(C)n(-c2nc(-c3cccc(Cl)c3)cs2)n1	47	-4	0	-26	41*	3	6	-17
Cc1ccc(NC(=O)C(OC(=O)c2ccc(C=O)cc2)c2ccccc2)cc1Cl (stereo not drawn)	14	-9	2	14	29	22	32*	11
CCCCCN(C(=O)CCC(=O)OCC(=O)N(C)Cc1ccccc1C)c1c(N)n(CCCC)c(=O)[nH]c1=O	8	0	0	-20	-12	-3	nt	nt
O=C(O)c1cccc(NC(=O)c2cn(-c3ccccc3)nc2-c2cccc(Br)c2)c1	17	7	0	18	30	11	27	33*
Cc1ccc(C)n1-c1nn(S(=O)(=O)c2cccc3cccnc23)c2cccc(F)c12	71	-9	1	-19	39*	14	30*	-8
COc1cccc(CNC(=O)Cn2ccc3cc(S(=O)(=O)N4CCCC4)ccc32)c1OC	17	-7	3	-18	-26	7	nt	nt
Cc1csc(NC(=O)c2cc(C)on2)n1	11	-22	0	4	3	11	nt	nt
O=C(c1ccccc1)c1ccccc1C(=O)N1CCN(C(=O)c2ccccc2)CC1	2	1	1	-6	-6	14	nt	nt
O=C(COc1ncnc2cc([N+](=O)[O-])ccc12)NCCc1ccc(Cl)cc1	18	-19	6	-21	-18	13	nt	nt
COc1ccc(-c2noc(CCC(=O)NC3CCCCCC3)n2)cc1	14	2	9	2	-10	4	nt	nt
CN1OCC(S(=O)(=O)c2ccccc2)C1c1ccccc1 (stereo not drawn)	13	13	0	-13	-19	0	nt	nt
Cc1cc(C(=O)Nc2c[nH]c(=O)[nH]c2=O)ccc1[N+](=O)[O-]	15	-3	0	-5	-5	8	nt	nt
Cc1ccc(C2=NCCn3c2c2ccccc2[n+]3[O-])cc1	37	1	0	4	-3	4	nt	nt
CCOC(=O)/C=C1/N(C)c2ccccc2C1(C)C	10	-18	2	-1	-13	16	nt	nt
N#Cc1c(C(F)(F)F)cc(-c2ccco2)nc1SCc1ccccn1	5	18	18*	21	44	1	-18	3
COC(=O)c1ccc2c(c1)C(C)(C)C(/C=C/c1ccc(O)cc1)=[N+]2C	25	11	5	14	31	2	66*	52*
O=C1NC(=S)SC1=Cc1ccccc1Cl	nt	-18	8	nt	nt	0	nt	nt
CC(C)(C)c1cc2nc(N)nc(N)n2n1	-5	6	0	-12	50*	-13	6	5
Cn1cnnc1SCC(=O)n1c2ccccc2c2ccccc21	20	-12	1	-23	-17	21	nt	nt
CCN(CC(=O)N1CCC(C(N)=O)CC1)S(=O)(=O)c1cc(Cl)ccc1Cl	nt	-9	0	nt	nt	-7	nt	nt
Cc1cc(C)c(NC(=O)CN(C)CC(=O)Nc2cccc(S(=O)(=O)N(C)c3ccccc3)c2)c(C)c1	16	-9	9	1	37*	-1	8	-10
Cc1cc(Nc2ccc(Cl)cc2)nc(-c2ccccc2O)n1	nt	-7	1	nt	nt	16	nt	nt
O=C(OCCc1cc2ccccc2c(=O)o1)c1ccccc1C(F)(F)F	18	-10	6	-4	37	9	4	3
CN(CC(=O)Nc1ccc(F)cc1)C(=O)COc1ccc([N+](=O)[O-])cc1Cl	39	-13	1	-13	-17	4	nt	nt
CC(=O)N1CCN(S(=O)(=O)c2cccc(C(=O)OCc3cccc(F)c3)c2)CC1	7	-17	9	-11	-18	0	nt	nt
SMILES	OX1R antag-1	CHO-K1 Ca antag	CHO-K1 Ca ag	CHO parental Ca	OX1R antag-2	M1 PAM parental	OX1R Ca confirm	CHO Ca triplic
O=C(Cn1c(=O)cnc2ccccc21)N1CCCc2ccccc21	27	-16	3	-13	-7	11	nt	nt
Cc1ccc(C(=O)NCC(c2ccco2)N2CCCCC2)s1 (stereo not drawn)	-9	-11	0	-6	-4	18	nt	nt
C=CCN(C(=O)C1=NN(C2CCS(=O)(=O)C2)C(=O)CC1)c1nc(-c2ccc([N+](=O)[O-])cc2)cs1 (stereo not drawn)	22	0	1	6	-19	2	nt	nt
COC(=O)C1=C(C)NC(C)=C(C(=O)OC)C1c1ccc2ccccc2n1	12	12	-1	-18	-22	-7	nt	nt
COc1cccc(OCC(=O)Nc2ccccc2NC(C)=O)c1	10	4	0	1	-8	1	nt	nt
O=C(Cn1ncc(Cl)c(Cl)c1=O)c1ccc(Cl)cc1	14	-5	0	13	22	-1	43*	31*
C=C(C)COc1ccc(-c2[nH]ncc2-c2ccccc2OC)c(O)c1	12	3	0	13	35	6	-16	-3
Cc1ccc(-c2cc3nc(-c4ccccc4)cc(N4CCC5(CC4)OCCO5)n3n2)cc1	40	2	0	12	39	8	36*	-10
FC(F)c1nc2ccccc2[nH]1	8	15	0	10	-20	-12	nt	nt
CCC1(c2ccc(F)cc2)NC(=O)N(CC(=O)NC2CCCCCC2)C1=O (stereo not drawn)	7	-3	0	2	-9	-9	nt	nt
Fc1ccc(Nc2ccc3ccccc3n2)c(F)c1	23	-14	-1	-11	-14	-2	nt	nt
COc1ccc(-c2ocnc2C(=O)NCc2nn(-c3ccccc3)nc2C)cc1	25	12	11	24	38	2	8	29*
CCCN1C(=O)/C(=C/c2ccc(N3CCOCC3)cc2)NC1=S	4	15	24*	24	26	1	15	19
COc1ccccc1CN1CCN(S(=O)(=O)c2ccc(C)cc2)CC1	3	-4	1	-10	-45	-6	nt	nt
C[C@@H]1CN([C@@H](C)CO)C(=O)c2cccc(NC(=O)Nc3ccc(F)cc3)c2O[C@@H]1CN(C)Cc1ccc(Oc2ccccc2)cc1	4	3	2	28	52*	14	62*	24
Cc1nn(-c2ccccc2)c2nc(N)c(C#N)c(-c3ccc(O)c(O)c3)c12	9	-3	6	3	36	-1	34*	6
CC1CCC/C(=N\NC(=S)NCc2ccccc2)C1 (stereo not drawn)	15	-7	0	-10	-18	13	nt	nt
CCOc1ccc(NC2=C(Cl)C(=O)N(Cc3ccccc3)C2=O)cc1	33	-14	1	5	51*	12	-7	-8
